Experimental data collected from several papers.
Protocols differ between the studies behind these lines.

SMILES | organism | assay | test system | conditions | measurement | result
NC(=O)c1ncn([C@@H]2O[C@H](CO)[C@@H](O)[C@H]2O)n1 | Enterovirus B | viral replication, inhibitor | Vero, B4 |  | EC50 | > 250 µM
COC(=O)c1cc(-c2cccc(NC(=O)Nc3cccc(C(F)(F)F)c3)c2)on1 | Acinetobacter baumannii | microbial growth, broth dilution | BAA1605 |  | MIC | > 64 µg/mL
Cc1cc(/C=C2\Sc3ccccc3N2CCCN2CCCCC2)c2ccccc2[n+]1C.[I-] | Acinetobacter baumannii | microbial growth, broth dilution | ATCC19606 | drug-resistant strain | MIC | 64 µg/mL
CC(C)(CO)C(=O)SCCOP(=O)(NCc1ccccc1)OC[C@H]1O[C@@H](n2cnc3c(=O)[nH]c(N)nc32)[C@](C)(O)[C@@H]1O (mixture of isomers) | Hepatitis C virus | viral replication, inhibitor | Huh-7, GETYPE1 | replicon | EC90 | 0.9 µM
COc1cccc(OC)c1C(=O)N[C@@H]1C(=O)N2[C@@H]1SC(C)(C)[C@@H]2C(=O)O | Acinetobacter baumannii | microbial growth, broth dilution | ATCC19606 | drug-resistant strain | MIC | > 256 µg/mL
C=C1/C(=C\C=C2/CCC[C@]3(C)[C@@H]([C@H](C)CCCC(C)(C)O)CC[C@@H]23)C[C@@H](O)C[C@@H]1O | Hepatitis C virus | viral replication, inhibitor, luciferase | BM4-5, GETYPE1B | 72 h, replicon | EC50 | 3.19 µM
CC1CCN(CCCN2/C(=C/c3cc[n+](C)c4ccccc34)Sc3ccccc32)CC1.[I-] | Acinetobacter baumannii | microbial growth, broth dilution | ATCC19606 | drug-resistant strain | MIC | 16 µg/mL
CC1SC2(CCCC2)N(NC(=O)c2[nH]c3ccc(Cl)cc3c2-c2ccccc2)C1=O (stereo not shown) | Enterovirus B | viral replication, inhibitor | Vero, B4 |  | EC50 | > 100 µM
COC(=O)c1cc(-c2cccc(NC(=O)Nc3ccc(F)cc3)c2)on1 | Acinetobacter baumannii | microbial growth, broth dilution | BAA1605 |  | MIC | > 64 µg/mL
CC1CCCC2(C1)SCC(=O)N2NC(=O)c1[nH]c2ccc(Cl)cc2c1-c1ccccc1 (stereo not shown) | Enterovirus B | viral replication, inhibitor | Vero, B4 |  | EC50 | > 100 µM
CC(=O)C1=C(O)C(CC(C)C)NC1=O (stereo not shown) | Proteus mirabilis | microbial growth | ATCC25933 |  | MIC | > 200 µg/mL
C[n+]1c(/C=C/c2ccc(O)cc2)cc(/C=C2\Sc3ccccc3N2CCCN2CCCC2)c2ccccc21.[I-] | Acinetobacter baumannii | microbial growth, broth dilution | ATCC19606 | drug-resistant strain | MIC | > 64 µg/mL
O=C(NN1C(=O)CSC12CCCCC2)c1[nH]c2ccc(Cl)cc2c1-c1ccccc1 | Enterovirus B | viral replication, inhibitor | Vero, B4 |  | EC50 | > 100 µM
O=C(Nc1cccc(-c2cc(C(=O)O)no2)c1)Nc1ccc(Cl)c(Cl)c1 | Acinetobacter baumannii | microbial growth, broth dilution | BAA1605 |  | MIC | > 64 µg/mL
CC1SC2(CCC(c3ccccc3)CC2)N(NC(=O)c2[nH]c3ccc(Cl)cc3c2-c2ccccc2)C1=O (stereo not shown) | Enterovirus B | viral replication, inhibitor | Vero, B4 |  | EC50 | > 100 µM
COC(=O)c1cc(-c2cccc(NC(=O)Nc3cccc(Cl)c3Cl)c2)on1 | Acinetobacter baumannii | microbial growth, broth dilution | BAA1605 |  | MIC | > 64 µg/mL
Cc1c(NN=C(C#N)C2=NC(=O)CS2)c(=O)n(-c2ccccc2)n1C | Acinetobacter baumannii | microbial growth, well diffusion |  | 100000 µg/mL | inhibition zone | 27 mm
CC(C)(C)C1CCC2(CC1)SCC(=O)N2NC(=O)c1[nH]c2ccc(Cl)cc2c1-c1ccccc1 (stereo not shown) | Enterovirus B | viral replication, inhibitor | Vero, B4 |  | EC50 | > 100 µM
C=C1CC[C@H](O)C/C1=C/C=C1\CCC[C@]2(C)[C@@H]([C@H](C)/C=C/[C@H](C)C(C)C)CC[C@@H]12 | Hepatitis C virus | viral replication, inhibitor, luciferase | GETYPE2A | 5 days, replicon | EC50 | 13 µM
CC1CCC2(CC1)SCC(=O)N2NC(=O)c1[nH]c2ccc(Cl)cc2c1-c1ccccc1 (stereo not shown) | Enterovirus B | viral replication, inhibitor | Vero, B4 |  | EC50 | > 100 µM
COC(=O)c1cc(-c2cccc(NC(=O)Nc3cc(Cl)ccc3Cl)c2)on1 | Acinetobacter baumannii | microbial growth, broth dilution | BAA1605 |  | MIC | > 64 µg/mL
CC(C)S(=O)(=O)n1c(N)nc2ccc(/C(=N/O)c3ccccc3)cc21 | Enterovirus B | viral replication, inhibitor | Vero 76, B3 |  | EC50 | < 0.01 µM
COC(=O)c1cc(-c2cccc(NC(=S)Nc3ccc(F)cc3)c2)on1 | Acinetobacter baumannii | microbial growth, broth dilution | BAA1605 |  | MIC | > 64 µg/mL
COc1nc(N)nc2c1ncn2[C@@H]1O[C@H](COP(=O)(N[C@@H](C)C(=O)OCC(C)(C)C)Oc2cccc3ccccc23)[C@@H](O)[C@@]1(C)O (stereo partly shown) | Hepatitis C virus | viral replication, inhibitor | GETYPE2A | 96 h, replicon | EC90 | 0.0128 µM
COC(=O)c1cc(-c2cccc(NC(=O)Nc3ccccc3)c2)on1 | Acinetobacter baumannii | microbial growth, broth dilution | BAA1605 |  | MIC | > 64 µg/mL
C=C1CC[C@H](O)C/C1=C/C=C1\CCC[C@]2(C)[C@@H]([C@H](C)CCCC(C)C)CC[C@@H]12 | Hepatitis C virus | viral replication, inhibitor, luciferase | BM4-5, GETYPE1B | 72 h, replicon | EC50 | 6.1 µM
CC1SC2(CCCCC2)N(NC(=O)c2[nH]c3ccc(Cl)cc3c2-c2ccccc2)C1=O (stereo not shown) | Enterovirus B | viral replication, inhibitor | Vero, B4 |  | EC50 | > 100 µM
COC(=O)c1cc(-c2cccc(NC(=O)Nc3cc(OC)ccc3OC)c2)on1 | Acinetobacter baumannii | microbial growth, broth dilution | BAA1605 |  | MIC | > 64 µg/mL
